From ChEMBL document CHEMBL5543163, “Druglike, 18F-labeled PET Tracers Targeting Fibroblast Activation Protein” (J Med Chem, 2024)
Values belong to the molecule of their own block, whether it stands above or below them.

Key:
Dipeptidyl peptidase 4 = Dipeptidyl peptidase 4 (Homo sapiens, UniProt P27487); test: Inhibition of DPP4 (unknown origin) using Ala-Pro-paranitroanilide as chromogenic substrate preincubated for 15 mins followed by substrate addition and measured after 15 mins
Dipeptidyl peptidase 9 = Dipeptidyl peptidase 9 (Homo sapiens, UniProt Q86TI2); test: Inhibition of DPP9 (unknown origin) using Ala-Pro-paranitroanilide as chromogenic substrate preincubated for 15 mins followed by substrate addition and measured after 15 mins
Prolyl endopeptidase = molecular target: T1, Prolyl endopeptidase (Homo sapiens, UniProt P48147); test: Inhibition of PREP (unknown origin) using N-succinyl-Gly-Pro-AMC as substrate preincubated for 15 mins followed by substrate addition and measured after 15 mins
T1 sequence (P48147 whole entry): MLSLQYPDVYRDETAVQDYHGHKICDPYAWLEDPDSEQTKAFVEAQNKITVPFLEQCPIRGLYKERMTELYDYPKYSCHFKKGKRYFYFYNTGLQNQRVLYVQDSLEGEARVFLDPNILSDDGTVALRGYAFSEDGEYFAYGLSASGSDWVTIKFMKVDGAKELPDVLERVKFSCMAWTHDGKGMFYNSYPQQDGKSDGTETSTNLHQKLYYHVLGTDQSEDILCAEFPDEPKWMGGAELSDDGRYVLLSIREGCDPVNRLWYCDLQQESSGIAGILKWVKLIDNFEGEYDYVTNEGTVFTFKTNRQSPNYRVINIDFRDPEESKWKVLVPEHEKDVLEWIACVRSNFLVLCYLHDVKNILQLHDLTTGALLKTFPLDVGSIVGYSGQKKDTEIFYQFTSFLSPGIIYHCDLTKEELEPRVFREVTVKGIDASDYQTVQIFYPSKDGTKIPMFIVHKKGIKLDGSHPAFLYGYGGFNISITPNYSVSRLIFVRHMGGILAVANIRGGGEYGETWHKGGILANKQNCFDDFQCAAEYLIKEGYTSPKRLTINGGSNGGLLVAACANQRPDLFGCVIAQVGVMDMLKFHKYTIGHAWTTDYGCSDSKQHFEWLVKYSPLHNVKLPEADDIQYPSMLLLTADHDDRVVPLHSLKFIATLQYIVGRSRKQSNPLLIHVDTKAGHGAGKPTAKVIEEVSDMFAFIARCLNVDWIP

Dipeptidyl peptidase 2 = Dipeptidyl peptidase 2 (Homo sapiens, UniProt Q9UHL4); test: Inhibition of DPP2 (unknown origin) using Lys-Ala-pNA as substrate preincubated for 15 mins followed by substrate addition and measured after 15 mins
Prolyl endopeptidase FAP = molecular target: T2, Prolyl endopeptidase FAP (Homo sapiens, UniProt Q12884); test: Inhibition of FAP (unknown origin) using Z-Gly-Pro-7-amino-4-methylcoumarine as fluorogenic substrate preincubated for 15 mins followed by substrate addition and measured after 15 mins
T2 sequence (Q12884 whole entry): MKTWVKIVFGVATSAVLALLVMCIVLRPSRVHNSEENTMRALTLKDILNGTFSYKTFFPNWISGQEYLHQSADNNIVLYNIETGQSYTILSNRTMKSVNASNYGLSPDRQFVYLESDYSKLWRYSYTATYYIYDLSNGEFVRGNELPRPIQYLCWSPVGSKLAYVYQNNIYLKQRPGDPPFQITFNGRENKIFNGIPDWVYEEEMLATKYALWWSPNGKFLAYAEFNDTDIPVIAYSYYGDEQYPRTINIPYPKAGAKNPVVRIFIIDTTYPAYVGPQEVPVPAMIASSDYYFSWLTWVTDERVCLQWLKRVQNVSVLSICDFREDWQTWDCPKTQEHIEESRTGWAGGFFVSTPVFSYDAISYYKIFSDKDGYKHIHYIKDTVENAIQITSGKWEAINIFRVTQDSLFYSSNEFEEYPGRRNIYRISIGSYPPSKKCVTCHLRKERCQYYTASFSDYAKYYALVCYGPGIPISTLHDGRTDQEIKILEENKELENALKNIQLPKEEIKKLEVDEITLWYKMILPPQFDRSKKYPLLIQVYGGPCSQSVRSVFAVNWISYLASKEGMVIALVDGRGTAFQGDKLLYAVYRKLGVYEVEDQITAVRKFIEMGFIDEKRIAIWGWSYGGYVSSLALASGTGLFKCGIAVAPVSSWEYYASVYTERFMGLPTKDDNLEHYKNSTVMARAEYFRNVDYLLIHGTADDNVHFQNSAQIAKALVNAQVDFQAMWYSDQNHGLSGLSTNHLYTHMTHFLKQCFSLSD

Dipeptidyl peptidase 8 = Dipeptidyl peptidase 8 (Homo sapiens, UniProt Q6V1X1); test: Inhibition of DPP8 (unknown origin) using Ala-Pro-paranitroanilide as chromogenic substrate preincubated for 15 mins followed by substrate addition and measured after 15 mins
[1] = Stability in CD1 mouse plasma assessed as compound remaining at 185 kBq measured upto 60 mins by radio-HPLC analysis; type: ADME, cell-free; conditions: read-out: Stability
In short: (§1)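 Radiotracer was incubated at 37 °C for up to 60 min in PBS (0.01 M, pH 7.4) or in mouse plasma. Samples were deproteinized with an equal volume of cold ACN and centrifuged. The supernatant was analyzed by radio-HPLC with 30 s fractions γ-counted to give the intact fraction. Triplicates.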

[2] = Drug uptake in intestine of female nude mouse harboring null mutation of CD1 antigen complex at 5.1 to 7.4 MBq, iv measured after 15 to 60 mins by gamma counter analysis; type: ADME, organism-based; conditions: in vivo, dose lower 5.1 MBq, time lower 15 min, dose upper 7.4 MBq, time upper 60 min
In short: (§2)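 Female CD1 nude mice, 6–8 weeks old (20–25 g), received the radiotracer through the lateral tail vein. At 15, 30 and 60 min p.i. (n = 3 per time point) blood was drawn by cardiac puncture and the animals were euthanized. Organs were excised, weighed and γ-counted. Uptake is expressed as %ID/g.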

[3] = Drug uptake in blood of female nude mouse harboring null mutation of CD1 antigen complex at 5.1 to 7.4 MBq, iv measured after 15 to 60 mins by gamma counter analysis; type: ADME, organism-based; conditions: in vivo, dose lower 5.1 MBq, time lower 15 min, dose upper 7.4 MBq, time upper 60 min; in short: as §2
[4] = Stability in female nude mouse harboring null mutation of CD1 antigen complex assessed as drug degradation at 5.1 to 7.4 MBq, iv measured at 60 mins by radio-HPLC analysis; type: ADME, organism-based; conditions: 1 h, dose 5.1-7.4 MBq
In short: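 Female CD1 nude mice received 5.1–7.4 MBq i.v. EDTA blood collected at 15, 30 and 60 min p.i. (n=3 per time point) was centrifuged to plasma, deproteinized with cold ACN and centrifuged. The supernatant was analyzed by radio-HPLC with 30 s fractions γ-counted to give the percent intact tracer.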

[5] = Drug uptake in tumor of female nude mouse harboring null mutation of CD1 antigen complex xenografted with human U-87 MG cells at 5 to 7.4 MBq, iv measured at 60 mins by PET/CT analysis; type: ADME, organism-based, Neoplasm; conditions: in vivo, 1 h, dose 5-7.4 MBq
In short: (§3)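 U-87MG xenografts (5×10^6 cells, subcutaneous flank) were grown in female CD1 nude mice to about 200 mm3. Dynamic whole-body PET over 60 min p.i. was followed by CT. Images were reconstructed with OSEM 3D and expressed as %ID/mL to give time-activity curves. For blocking, the FAP inhibitor (5 mg/kg) was given via the tail vein 30 min before the tracer; n=4.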

[6] = Ratio of drug level in tumor to muscle of female nude mouse harboring null mutation of CD1 antigen complex xenografted with human U-87 MG cells at 5 to 7.4 MBq, iv measured at 60 mins postinjection by gamma counter analysis; type: ADME, organism-based; conditions: in vivo, 1 h, dose 5-7.4 MBq
In short: (§4)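 Subcutaneous U-87MG xenografts (5×10^6 cells in DPBS, hind flank) were grown in female CD1 nude mice to about 200 mm3. After tail-vein radiotracer injection and a 60 min dynamic PET scan, tissues were harvested at 60 min p.i. and γ-counted (%ID/g). Tumor-to-tissue ratios are means ± SD of individual ratios, n=4 per tracer.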

[7] = Ratio of drug level in tumor to liver of female nude mouse harboring null mutation of CD1 antigen complex xenografted with human U-87 MG cells at 5 to 7.4 MBq, iv measured at 60 mins postinjection by gamma counter analysis; type: ADME, organism-based; conditions: in vivo, 1 h, dose 5-7.4 MBq; in short: as §4
[8] = Drug uptake in tumor of female nude mouse harboring null mutation of CD1 antigen complex xenografted with human HT-29 cells with decreased FAP positive tumor area at 5 to 7.4 MBq, iv measured after 60 mins by immunohistochemistry analysis; type: ADME, organism-based, Neoplasm; conditions: in vivo, 1 h, dose 5-7.4 MBq
[9] = Drug uptake in bone structures of female nude mouse harboring null mutation of CD1 antigen complex xenografted with human U-87 MG cells at 5 to 7.4 MBq, iv measured after 60 mins by gamma counter analysis; type: ADME, organism-based, Bone element; conditions: in vivo, 1 h, dose 5-7.4 MBq
[10] = Stability in PBS assessed as drug degradation at 185 kBq measured upto 60 mins by radio-HPLC analysis; type: physicochemical; conditions: buffer, 1 h; in short: as §1
[11] = Ratio of drug level in tumor to blood of female nude mouse harboring null mutation of CD1 antigen complex xenografted with human U-87 MG cells at 5 to 7.4 MBq, iv measured at 60 mins postinjection by gamma counter analysis; type: ADME, organism-based; conditions: tumour, 1 h, dose 5-7.4 MBq; in short: as §4
[12] = Drug uptake in kidney of female nude mouse harboring null mutation of CD1 antigen complex assessed as increase in renal excretion at 5.1 to 7.4 MBq, iv measured after 15 to 60 mins by gamma counter analysis; type: ADME, organism-based; conditions: in vivo, dose lower 5.1 MBq, time lower 15 min, dose upper 7.4 MBq, time upper 60 min; in short: as §2
[13] = Drug uptake in urinary bladder of female nude mouse harboring null mutation of CD1 antigen complex assessed as increase in renal excretion at 5.1 to 7.4 MBq, iv measured after 15 to 60 mins by gamma counter analysis; type: ADME, organism-based; conditions: in vivo, dose lower 5.1 MBq, time lower 15 min, dose upper 7.4 MBq, time upper 60 min; in short: as §2
[14] = Drug uptake in skull of female nude mouse harboring null mutation of CD1 antigen complex xenografted with human U-87 MG cells at 5 to 7.4 MBq, iv measured after 60 mins by gamma counter analysis; type: ADME, organism-based; conditions: in vivo, 1 h, dose 5-7.4 MBq
[15] = Octanol/water partition coefficient, logD of compound at 74 kBq incubated for 2 mins by gamma counter method; type: physicochemical
In short: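 Octanol and PBS phases were mixed and vortexed for 2 min, then centrifuged at 3,000 rpm for 10 min. Aliquots of 0.5 mL from each phase were γ-counted and corrected for mass and density. LogD was taken as log10 of the octanol/PBS radioactivity ratio.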

[16] = Ratio of drug level in tumor to small intestine of female nude mouse harboring null mutation of CD1 antigen complex xenografted with human U-87 MG cells at 5 to 7.4 MBq, iv measured at 60 mins postinjection by gamma counter analysis; type: ADME, organism-based; conditions: in vivo, 1 h, dose 5-7.4 MBq; in short: as §4
[17] = Drug uptake in tumor of female nude mouse harboring null mutation of CD1 antigen complex xenografted with human U-87 MG cells with increased FAP positive tumor area at 5 to 7.4 MBq, iv measured after 60 mins by immunohistochemistry analysis; type: ADME, organism-based, Neoplasm; conditions: in vivo, 1 h, dose 5-7.4 MBq
[18] = Stability in PBS assessed as compound remaining at 185 kBq measured upto 60 mins by radio-HPLC analysis; type: physicochemical; conditions: read-out: Stability; in short: as §1
[19] = Drug uptake in liver of female nude mouse harboring null mutation of CD1 antigen complex at 5.1 to 7.4 MBq, iv measured after 15 to 60 mins by gamma counter analysis; type: ADME, organism-based; conditions: in vivo, dose lower 5.1 MBq, time lower 15 min, dose upper 7.4 MBq, time upper 60 min; in short: as §2
[20] = Stability in CD1 mouse plasma assessed as drug degradation at 185 kBq measured upto 60 mins by radio-HPLC analysis; type: ADME, cell-free; conditions: 1 h; in short: as §1
[21] = Drug uptake in tumor of female nude mouse harboring null mutation of CD1 antigen complex xenografted with human U-87 MG cells at 5 to 7.4 MBq, iv pretreated with (S)-N-(2-(2-cyano-4,4-difluoropyrrolidin-1-yl)-2-oxoethyl)quinoline-4-carboxamide for 30 mins followed by radioligand addition and measured measured after 60 mins by PET/CT analysis; type: ADME, organism-based, Neoplasm; conditions: in vivo, 1 h, dose 5-7.4 MBq; in short: as §3

Sequence of Dipeptidyl peptidase 8 (Q6V1X1 whole entry): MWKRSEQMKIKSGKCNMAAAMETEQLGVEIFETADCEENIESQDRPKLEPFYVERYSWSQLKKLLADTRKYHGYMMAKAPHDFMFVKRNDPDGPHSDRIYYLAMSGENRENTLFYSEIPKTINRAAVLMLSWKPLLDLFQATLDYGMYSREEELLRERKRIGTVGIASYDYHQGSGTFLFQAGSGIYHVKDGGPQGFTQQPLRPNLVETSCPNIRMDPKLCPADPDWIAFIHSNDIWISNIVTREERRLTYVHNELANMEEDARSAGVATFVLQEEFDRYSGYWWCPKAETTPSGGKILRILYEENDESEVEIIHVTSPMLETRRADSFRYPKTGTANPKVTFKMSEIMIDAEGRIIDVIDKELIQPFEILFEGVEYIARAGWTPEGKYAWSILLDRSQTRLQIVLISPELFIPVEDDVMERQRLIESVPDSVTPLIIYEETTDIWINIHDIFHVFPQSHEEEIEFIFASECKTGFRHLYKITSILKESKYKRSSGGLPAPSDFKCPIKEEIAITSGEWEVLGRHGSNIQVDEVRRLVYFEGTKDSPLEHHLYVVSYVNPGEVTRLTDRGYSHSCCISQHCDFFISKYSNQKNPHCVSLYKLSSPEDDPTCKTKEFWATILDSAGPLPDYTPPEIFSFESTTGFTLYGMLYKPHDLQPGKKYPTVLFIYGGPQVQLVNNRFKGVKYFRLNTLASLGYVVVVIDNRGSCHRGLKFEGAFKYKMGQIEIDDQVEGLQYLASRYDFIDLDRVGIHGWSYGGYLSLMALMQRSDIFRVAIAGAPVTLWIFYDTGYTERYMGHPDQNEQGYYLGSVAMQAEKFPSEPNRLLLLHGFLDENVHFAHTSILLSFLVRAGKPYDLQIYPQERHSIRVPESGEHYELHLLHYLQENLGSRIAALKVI
Sequence of Dipeptidyl peptidase 9 (Q86TI2 whole entry): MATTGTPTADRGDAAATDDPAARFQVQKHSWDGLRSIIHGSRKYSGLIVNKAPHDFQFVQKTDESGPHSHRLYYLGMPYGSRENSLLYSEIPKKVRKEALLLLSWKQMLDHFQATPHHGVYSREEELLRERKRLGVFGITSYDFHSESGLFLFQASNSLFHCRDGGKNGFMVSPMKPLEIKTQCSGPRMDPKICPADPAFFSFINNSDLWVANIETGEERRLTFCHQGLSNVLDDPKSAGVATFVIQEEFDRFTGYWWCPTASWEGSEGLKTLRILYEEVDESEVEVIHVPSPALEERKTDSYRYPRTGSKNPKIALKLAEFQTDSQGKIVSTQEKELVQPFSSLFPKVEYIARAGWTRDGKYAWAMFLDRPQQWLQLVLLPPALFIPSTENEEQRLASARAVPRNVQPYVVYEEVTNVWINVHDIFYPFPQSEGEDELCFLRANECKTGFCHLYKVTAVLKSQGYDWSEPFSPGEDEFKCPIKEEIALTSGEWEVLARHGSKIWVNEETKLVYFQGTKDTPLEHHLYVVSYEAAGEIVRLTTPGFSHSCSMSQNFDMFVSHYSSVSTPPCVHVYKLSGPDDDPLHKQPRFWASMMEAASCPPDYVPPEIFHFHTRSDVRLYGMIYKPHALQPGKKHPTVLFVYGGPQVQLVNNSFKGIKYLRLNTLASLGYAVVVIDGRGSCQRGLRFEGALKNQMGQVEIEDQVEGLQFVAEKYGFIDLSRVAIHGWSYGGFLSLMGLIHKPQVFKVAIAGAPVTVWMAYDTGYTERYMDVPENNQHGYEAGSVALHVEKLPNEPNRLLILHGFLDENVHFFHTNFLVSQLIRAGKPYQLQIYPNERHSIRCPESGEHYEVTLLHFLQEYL
Sequence of Dipeptidyl peptidase 4 (P27487 whole entry): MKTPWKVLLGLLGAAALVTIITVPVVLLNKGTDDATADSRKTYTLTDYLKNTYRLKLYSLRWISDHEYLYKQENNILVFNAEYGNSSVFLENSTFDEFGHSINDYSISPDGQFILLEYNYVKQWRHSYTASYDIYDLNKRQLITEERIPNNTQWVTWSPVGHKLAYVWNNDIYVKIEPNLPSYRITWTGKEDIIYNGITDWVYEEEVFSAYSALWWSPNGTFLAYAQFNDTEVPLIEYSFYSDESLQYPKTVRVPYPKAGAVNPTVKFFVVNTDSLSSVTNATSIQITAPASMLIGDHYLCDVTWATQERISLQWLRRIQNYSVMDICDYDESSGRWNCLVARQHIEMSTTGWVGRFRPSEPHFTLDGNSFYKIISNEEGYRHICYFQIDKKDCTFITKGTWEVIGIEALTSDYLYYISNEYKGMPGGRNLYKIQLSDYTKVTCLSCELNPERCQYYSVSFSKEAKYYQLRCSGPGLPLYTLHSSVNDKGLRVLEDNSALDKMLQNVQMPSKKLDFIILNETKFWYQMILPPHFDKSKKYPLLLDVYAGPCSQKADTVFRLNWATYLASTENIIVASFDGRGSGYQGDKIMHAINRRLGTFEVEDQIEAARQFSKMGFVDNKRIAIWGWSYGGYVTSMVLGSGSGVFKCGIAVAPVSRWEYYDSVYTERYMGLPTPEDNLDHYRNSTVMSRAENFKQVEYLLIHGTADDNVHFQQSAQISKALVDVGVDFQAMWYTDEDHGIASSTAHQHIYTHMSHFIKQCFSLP

IC50 (Dipeptidyl peptidase 4): > 10 µM
IC50 (Dipeptidyl peptidase 9): > 10 µM
IC50 (Prolyl endopeptidase): > 10 µM
IC50 (Dipeptidyl peptidase 2): > 10 µM
IC50 (Prolyl endopeptidase FAP): 0.00177 µM
IC50 (Dipeptidyl peptidase 8): > 10 µM
SMILES: N#C[C@@H]1CC(F)(F)CN1C(=O)CNC(=O)c1ccnc2ccc(OC[C@H](O)[C@@H](O)CF)cc12

remaining at 1 h, 185 kBq [1]: > 70%
Drug uptake [2]: Active
Drug uptake [3]: 0.13 % ID/g
Stability [4]: Unstable
Drug uptake [5]: < 3 %ID/ml
Ratio [6]: 5.26
Ratio [7]: 1.67
Drug uptake [8]: Not Active
Drug uptake [9]: Active
Stability [10]: Stable
Ratio [11]: 6.56
Drug uptake [12]: Active
Drug uptake [13]: Active
Drug uptake [14]: Active
logD at 2 min [15]: -0.27
Ratio [16]: 0.12
Drug uptake [17]: Active
remaining at 1 h, 185 kBq [18]: > 70%
Drug uptake [19]: Active
Stability [20]: Stable
Drug uptake [21]: Not Active
SMILES: N#C[C@@H]1CC(F)(F)CN1C(=O)CNC(=O)c1ccnc2ccc(OCC(O)C(O)C[18F])cc12 (stereo partly drawn)

IC50 (Dipeptidyl peptidase 4): > 10 µM
IC50 (Dipeptidyl peptidase 9): > 10 µM
IC50 (Prolyl endopeptidase): > 10 µM
IC50 (Dipeptidyl peptidase 2): > 10 µM
IC50 (Prolyl endopeptidase FAP): 0.00046 µM
IC50 (Dipeptidyl peptidase 8): > 10 µM
SMILES: CC1(C)O[C@@H](CF)[C@H](COc2ccc3nccc(C(=O)NCC(=O)N4CC(F)(F)C[C@H]4C#N)c3c2)O1
